According to ChEMBL document CHEMBL4376891, “Benzenesulfonamide Derivatives as Calcium/Calmodulin-Dependent Protein Kinase Inhibitors and Antiviral Agents against Dengue and Zika Virus Infections” (J Med Chem, 2020):
Activity calls are given as the source filed them. The rule behind the calls is not given here.

Assays:
Zika virus [1] = assay: Antiviral activity against Zika virus infected in human BE(2)-C cells transfected with shCaMKIIalpha assessed as NS3 protein expression at 3.125 uM incubated for 48 hrs by Western blot analysis (reference value: 100%); type: functional
Zika virus [2] = assay: Antiviral activity against Zika virus infected in Stat1-/- mouse assessed as reduction in viral load at 4 to 8mg/kg/day, po dosed immediately following viral infection followed by daily dosing for 3 days; type: functional, organism-based
In short: (§1)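 Stat1-/- mice infected with DENV-2 NGC-N (1x10⁵ PFU iv) or ZIKV PRVABC59 (5x10⁴ PFU sc, footpad), with oral dosing or PBS starting immediately. Serum was taken from the submandibular vein on day 3 post-infection. Viremia was measured by plaque assay and reported as individual values and mean; n = 5.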

dengue virus type 2 [3] = assay: Antiviral activity against Dengue virus 2 infected in human BE(2)-C cells transfected with shCaMKIIalpha assessed as NS3 protein expression at 6.25 uM incubated for 48 hrs by Western blot analysis (reference value: 100%); type: functional
dengue virus type 2 [4] = conditions: 3.125 to 6.25 uM
Zika virus [5] = assay: Antiviral activity against Zika virus infected in human BE(2)-C cells assessed as NS3 protein expression at 3.125 uM treated during 0 to 3 hrs post infection by Western blot analysis (reference value: 100%); type: functional
In short: (§2)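 Time-of-addition design: BE(2)C cells were infected with DENV-2 or ZIKV at MOI 1. Compound at 3.125 or 6.25 μM was present either during adsorption (0–3 hpi) or afterward (3–24 hpi). Viral protein was immunoblotted against actin, with the ratio as % of the solvent control.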

Zika virus [6] = assay: Antiviral activity against Zika virus infected in human HMC3 cells assessed as reduction in viral progeny production at 1.56 to 12.5 uM incubated for 48 hrs by Virus titer assay; type: functional, organism-based
In short: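 HMC3 microglia were grown in MEM with 10% FBS and infected with ZIKV PRVABC59 (MOI 0.1) for 48 h at the specified concentrations. Viral protein was read by immunofluorescence with Hoechst nuclear stain. Infectious progeny was titred by plaque assay on Vero cells (log PFU/mL). DMSO served as the solvent control.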

dengue virus type 2 [7] = assay: Antiviral activity against Dengue virus 2 infected in human BE(2)-C cells assessed as NS3 protein expression incubated for 48 hrs by Western blot analysis; type: functional, organism-based
In short: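 BE(2)C neuroblastoma cells in RPMI 1640 with 10% FBS were infected with DENV-2 PL046 at MOI 0.1 for 48 h, without or with compound at increasing concentrations. NS3 was immunoblotted with actin as loading control. The NS3:actin densitometry ratio was expressed as % of the DMSO control. Mean ± SD of 3 independent experiments.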

dengue virus type 2 [8] = assay: Antiviral activity against DENV-2 NGC-N infected in Stat1-/- mouse assessed as overall mouse survival at 4 mg/kg, po dosed immediately following viral infection followed by daily dosing for 6 days (reference value: 0%); type: functional; conditions: 144 h
dengue virus type 2 [9] = assay: Antiviral activity against Dengue virus 2 infected in human BE(2)-C cells assessed as reduction in NS3 protein expression at 3.125 to 6.25 uM treated during 3 to 24 hrs post infection by Western blot analysis; type: functional, organism-based; in short: as §2
dengue virus type 2 [10] = assay: Antiviral activity against DENV-2 NGC-N infected in Stat1-/- mouse assessed as reduction in viral load at 4 to 8mg/kg/day, po dosed immediately following viral infection followed by daily dosing for 3 day; type: functional, organism-based; in short: as §1
dengue virus type 2 [11] = assay: Antiviral activity against Dengue virus 2 infected in human BE(2)-C cells assessed as reduction in viral entry at 3.125 to 6.25 uM incubated for 90 mins by plaque-forming assay; type: functional, organism-based
In short: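 Virus entry: BE(2)C cells were incubated with DENV-2 or ZIKV for 90 min at 4 °C and washed cold. Cells were then treated with 3.125 or 6.25 μM compound at 37 °C for 1 h. Non-internalized virus was inactivated with 0.1 M glycine, pH 3, for 5 min. Cells were lysed by needle passage, and internalized virus was titrated by plaque assay. Mean ± SD, n = 3.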

Zika virus [12] = assay: Antiviral activity against Zika virus infected in human BE(2)-C cells transfected with shLacZ assessed as NS3 protein expression at 6.25 uM incubated for 48 hrs by Western blot analysis (reference value: 100%); type: functional
Zika virus [13] = assay: Antiviral activity against Zika virus infected in Stat1-/- mouse assessed as delay in virus-induced mouse mortality at 4 mg/kg/day, po dosed immediately following viral infection followed by daily dosing for 6 days (reference value: 13 days); type: functional, organism-based
Zika virus [14] = assay: Antiviral activity against fluorescently labeled Zika virus infected in human BE(2)-C cells at 3.125 uM by confocal microscopy; type: functional, organism-based
In short: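 DENV-2 or ZIKV was concentrated and labeled with atto-647N dye. BE(2)C cells were pretreated with solvent or 3.125 µM, then incubated at 37 °C with labeled DENV-2 for 30 min or ZIKV for 60 min. Cells were fixed in 4% paraformaldehyde, membranes stained with WGA-488, and intracellular virus signal imaged by confocal microscopy.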

dengue virus type 2 [15] = assay: Antiviral activity against DENV-2 NGC-N infected in Stat1-/- mouse assessed as improvement in mouse survival by measuring median survival time at 2 mg/kg, po dosed 8 hrs after infection and ending at day 6 after infection (8 hrs delay) (reference value: 10 days); type: functional
Zika virus [16] = assay: Antiviral activity against Zika virus infected in human HMC3 cells assessed as reduction in NS3 protein expression at 1.56 to 12.5 uM incubated for 24 hrs by immunofluorescence microscopy; type: functional, organism-based
dengue virus type 2 [17] = assay: Antiviral activity against Dengue virus 2 infected in human BE(2)-C cells assessed as suppression of viral-induced CaMKIIalpha activation at 3.125 uM incubated for 4 hrs by confocal microscopy; type: functional, organism-based
Influenza A virus = assay: Antiviral activity of Influenza A virus (H1N1) infected in human HMC3 cells assessed as reduction in nucleoprotein protein expression at 0.781 to 12.5 uM incubated for 24 hrs by immunofluorescence microscopy; type: functional, organism-based
dengue virus type 2 [18] = assay: Antiviral activity against Dengue virus 2 infected in human BE(2)-C cells assessed as NS3 protein expression at 6.25 uM treated during 3 to 24 hrs post infection by Western blot analysis (reference value: 100%); type: functional; in short: as §2
dengue virus type 2 [19] = assay: Antiviral activity against eGFP-fused Dengue virus 2 infected in human BE(2)-C cells assessed as viral infection level by measuring intensity of eGFP emission from infected cells at 1.56 uM incubated for 24 hrs relative to control; type: functional
In short: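 BE(2)C cells, in RPMI 1640 with 10% FBS, were infected with DENV-2-eGFP reporter virus (MOI 1) for 24 h with or without compound, using DMSO as solvent control. Cells were fixed in 4% paraformaldehyde and stained with Hoechst, then imaged by high-content analysis. eGFP intensity per cell number is given as % of solvent control. Values are means of 3 experiments.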

Zika virus [20] = assay: Antiviral activity against Zika virus infected in human BE(2)-C cells transfected with shCaMKIIalpha assessed as NS3 protein expression at 6.25 uM incubated for 48 hrs by Western blot analysis (reference value: 100%); type: functional

COc1ccc(S(=O)(=O)N(CCCC(=O)C2CCCCCC2)c2ccccc2)cc1
Activity (Zika virus [1]): 101% | Activity (Zika virus [2]): Active | Activity (dengue virus type 2 [3]): 75.4% | inhibition (dengue virus type 2 [4]): inactive | Activity (Zika virus [5]): 60.1% | Activity (Zika virus [6]): Active | Activity (dengue virus type 2 [7]): Dose-dependent effect | survival at 4 mg/kg (dengue virus type 2 [8]): 60% | Activity (dengue virus type 2 [9]): inactive | Activity (dengue virus type 2 [10]): Active | Activity (dengue virus type 2 [11]): Dose-dependent effect | Activity (Zika virus [12]): 25.9% | Activity (Zika virus [13]): inactive | Activity (Zika virus [14]): Active | MST (dengue virus type 2 [15]): 14 days | Activity (Zika virus [16]): Active | Activity (dengue virus type 2 [17]): Active | Activity (Influenza A virus): Active | Activity (dengue virus type 2 [18]): 55.3% | Activity (dengue virus type 2 [19]): 31.8% | Activity (Zika virus [20]): 89.1%
